Experimental data as given in ChEMBL document CHEMBL3739344, “A novel class of negative allosteric modulators of NMDA receptor function” (Bioorg Med Chem Lett, 2015).
In brackets after ≈: the same amount, converted by molar mass. Activity calls are given as the source filed them. The calls are words filed in the database; no cut-off is given here.

How the values were obtained:
[1] = target: T1, Glutamate NMDA receptor; Grin1/Grin2c (Rattus norvegicus) (UniProt P35439+Q00961); assay: (§1) Negative allosteric modulation of rat GluN1a/GluN2C receptor expressed in Xenopus laevis oocytes assessed as suppression of 100 uM glutamate and 30 uM glycine induced-current at -60 to +60 mV at 3 uM by voltage clamp recording method in absence of Mg2+; assay type: cell-based
In short: (§2)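 GluN1/GluN2C receptors in Xenopus oocytes, two-electrode voltage clamp in Mg2+-free solution. Currents evoked by maximally effective glutamate plus glycine, without and with 3 µM inhibitor, recorded at membrane potentials from −60 to +60 mV. Reversal potential taken from the current–voltage relationship (3rd-order polynomial fit). n = 5 oocytes, mean ±SEM.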

[2] = Solubility of compound in TEVC electrophysiological solution at 3.25 to 100 uM by nephelometric method; assay type: physicochemical
In short: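 Nephelometry measuring forward light scattering of each compound at 3.25–100 µM in TEVC recording solution. Maximum solubility taken as the intersection point of a linear segmental regression. Mean of n = 2 in quadruplicate.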

[3] = target: Glutamate NMDA receptor; Grin1/Grin2c (Rattus norvegicus, UniProt P35439+Q00961); assay: Negative allosteric modulation of rat GluN1a/GluN2C receptor expressed in Xenopus laevis oocytes assessed as suppression of 100 uM glutamate and 30 uM glycine induced-current by voltage clamp recording method; assay type: cell-based
In short: (§3)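 Rat GluN1-1a cRNA co-injected with GluN2A, 2B, 2C or 2D cRNA into Xenopus oocytes; expression 1–3 days at 16–19 °C. Two-electrode voltage clamp. Currents evoked by 100 µM glutamate plus 30 µM glycine, alone and then with rising inhibitor concentrations. […] 4–17 oocytes from ≥2 frogs.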

[4] = target: T1, Glutamate NMDA receptor; Grin1/Grin2c (Rattus norvegicus); assay: as §1, with “Voltage-independent negative” for “Negative”, “mean reverse potential” for “suppression”, “Mg2+ (Rvb=-13+/-0.6 mV)” for “Mg2+”; assay type: cell-based; in short: as §2
[5] = target: T2, Glutamate NMDA receptor; Grin1/Grin2a (Rattus norvegicus) (UniProt P35439+Q00959); assay: Noncompetitive negative allosteric modulation of rat GluN1a/GluN2A receptor expressed in Xenopus laevis oocytes assessed as suppression of 100 uM glutamate and 300 uM glycine induced-current at 5 uM by voltage clamp recording method relative to control; assay type: cell-based
In short: (§4)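 Oocytes expressing GluN1 with GluN2A, 2B, 2C or 2D, two-electrode voltage clamp. Inhibition by 5 µM compound of currents evoked by 100 µM glutamate plus 30 µM glycine, compared with inhibition when glutamate was raised to 1000 µM or glycine to 300 µM. Mean ±SEM from 4–6 oocytes.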

[6] = target: Glutamate NMDA receptor; Grin1/Grin2b (Rattus norvegicus, UniProt P35439+Q00960); assay: Negative allosteric modulation of rat GluN1a/GluN2B receptor expressed in Xenopus laevis oocytes assessed as suppression of 100 uM glutamate and 30 uM glycine induced-current by voltage clamp recording method; assay type: cell-based; in short: as §3
[7] = target: T2, Glutamate NMDA receptor; Grin1/Grin2a (Rattus norvegicus); assay: Noncompetitive negative allosteric modulation of rat GluN1a/GluN2A receptor expressed in Xenopus laevis oocytes assessed as suppression of 1000 uM glutamate and 30 uM glycine induced-current at 5 uM by voltage clamp recording method relative to control; assay type: cell-based; in short: as §4
[8] = target: T3, Glutamate NMDA receptor; Grin1/Grin2b (Rattus norvegicus) (UniProt P35439+Q00960); assay: Noncompetitive negative allosteric modulation of rat GluN1a/GluN2B receptor expressed in Xenopus laevis oocytes assessed as suppression of 1000 uM glutamate and 30 uM glycine induced-current at 5 uM by voltage clamp recording method relative to control; assay type: cell-based; in short: as §4
[9] = target: Glutamate NMDA receptor; Grin1/Grin2a (Rattus norvegicus, UniProt P35439+Q00959); assay: Negative allosteric modulation of rat GluN1a/GluN2A receptor expressed in Xenopus laevis oocytes assessed as suppression of 100 uM glutamate and 30 uM glycine glycine induced-current by voltage clamp recording method; assay type: cell-based; in short: as §3
[10] = target: T3, Glutamate NMDA receptor; Grin1/Grin2b (Rattus norvegicus); assay: Noncompetitive negative allosteric modulation of rat GluN1a/GluN2B receptor expressed in Xenopus laevis oocytes assessed as suppression of 100 uM glutamate and 300 uM glycine induced-current at 5 uM by voltage clamp recording method relative to control; assay type: cell-based; in short: as §4
[11] = tested on: Primary neuron; assay: Neuroprotective activity in rat primary hippocampal neurons assessed as 100 uM NMDA and 30 uM glycine induced LDH release in media at 30 uM after 20 to 24 hrs by spectrophotometric analysis; assay type: functional, cell-based
In short: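 Primary rat hippocampal neurons kept 7–10 days in vitro at 37 °C. Challenged for 1 h with Mg2+-free medium containing 100 µM NMDA plus 30 µM glycine, with or without […], then returned to normal medium. LDH activity in the supernatant read spectrophotometrically 20–24 h later and expressed relative to vehicle-treated cells. Triplicates from 6 independent experiments.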

[12] = target: Ionotropic glutamate receptor NMDA 1/2D (Rattus norvegicus, UniProt P35439+Q62645); assay: Negative allosteric modulation of rat GluN1a/GluN2D receptor expressed in Xenopus laevis oocytes assessed as suppression of 100 uM glutamate and 30 uM glycine induced-current by voltage clamp recording method; assay type: cell-based; in short: as §3
[13] = target: T1, Glutamate NMDA receptor; Grin1/Grin2c (Rattus norvegicus); assay: Negative allosteric modulation of rat GluN1a/GluN2C receptor expressed in Xenopus laevis oocytes assessed as suppression of 100 uM glutamate and 30 uM glycine induced-current at saturating compound level by voltage clamp recording method; assay type: cell-based; in short: as §3
[14] = target: Glutamate NMDA receptor; assay: Negative allosteric modulation of NMDA receptor in rat cerebellar granule cells assessed as suppression of 100 uM glutamate and 30 uM glycine induced-current cotreated with 100 uM NMDA and 50 uM glycine by patch clamp recording method
In short: (§5)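 Primary cerebellar granule cell cultures from P6–8 rats, whole-cell patch clamp at a holding potential of −70 mV. NMDA receptor currents evoked by 100 µM NMDA plus 30 µM glycine (50 µM glycine in the example trace), with the inhibitor co-applied at various concentrations. Steady-state inhibition averaged over n = 5 cells and fitted with the Hill equation.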

[15] = target: T4, Ionotropic glutamate receptor NMDA 1/2D (Rattus norvegicus) (UniProt P35439+Q62645); assay: Noncompetitive negative allosteric modulation of rat GluN1a/GluN2D receptor expressed in Xenopus laevis oocytes assessed as suppression of 1000 uM glutamate and 30 uM glycine induced-current at 5 uM by voltage clamp recording method relative to control; assay type: cell-based; in short: as §4
[16] = target: Glutamate NMDA receptor (Rattus norvegicus) (UniProt P35439+Q00959+Q00960+Q00961+Q62645+Q8VHN2+Q9R1M7); assay: Negative allosteric modulation of NMDA receptor in rat cerebellar granule cells assessed as suppression of 100 uM glutamate and 30 uM glycine induced-current at 30 uM cotreated with 100 uM NMDA and 50 uM glycine by patch clamp recording method; in short: as §5
[17] = target: T4, Ionotropic glutamate receptor NMDA 1/2D (Rattus norvegicus); assay: Noncompetitive negative allosteric modulation of rat GluN1a/GluN2D receptor expressed in Xenopus laevis oocytes assessed as suppression of 100 uM glutamate and 300 uM glycine induced-current at 5 uM by voltage clamp recording method relative to control; assay type: cell-based; in short: as §4
[18] = target: T1, Glutamate NMDA receptor; Grin1/Grin2c (Rattus norvegicus); assay: Noncompetitive negative allosteric modulation of rat GluN1a/GluN2C receptor expressed in Xenopus laevis oocytes assessed as suppression of 100 uM glutamate and 300 uM glycine induced-current at 5 uM by voltage clamp recording method relative to control; assay type: cell-based; in short: as §4
[19] = target: T4, Ionotropic glutamate receptor NMDA 1/2D (Rattus norvegicus); assay: Negative allosteric modulation of rat GluN1a/GluN2D receptor expressed in Xenopus laevis oocytes assessed as suppression of 100 uM glutamate and 30 uM glycine induced-current at saturating compound level by voltage clamp recording method; assay type: cell-based; in short: as §3
[20] = target: T1, Glutamate NMDA receptor; Grin1/Grin2c (Rattus norvegicus); assay: Noncompetitive negative allosteric modulation of rat GluN1a/GluN2C receptor expressed in Xenopus laevis oocytes assessed as suppression of 1000 uM glutamate and 30 uM glycine induced-current at 5 uM by voltage clamp recording method relative to control; assay type: cell-based; in short: as §4
[21] = target: T2, Glutamate NMDA receptor; Grin1/Grin2a (Rattus norvegicus); assay: Negative allosteric modulation of rat GluN1a/GluN2A receptor expressed in Xenopus laevis oocytes assessed as suppression of 100 uM glutamate and 30 uM glycine induced-current at saturating compound level by voltage clamp recording method; assay type: cell-based; in short: as §3
[22] = target: T3, Glutamate NMDA receptor; Grin1/Grin2b (Rattus norvegicus); assay: Negative allosteric modulation of rat GluN1a/GluN2B receptor expressed in Xenopus laevis oocytes assessed as suppression of 100 uM glutamate and 30 uM glycine induced-current at saturating compound level by voltage clamp recording method; assay type: cell-based; in short: as §3

CCOC(=O)c1c(NC(=O)CC2SC(N)=NC2=O)sc2c1CCC(C)C2 (racemic)
inhibition [1]: Active | solubility kinetic [2]: 43 µM (≈ 17 µg/mL) | IC50 [3]: 700 nM | Activity [4]: -11.9 mV | inhibition [5]: Active | IC50 [6]: 2200 nM | inhibition [7]: Active | inhibition [8]: Active | IC50 [9]: 900 nM | inhibition [10]: Active | Activity [11]: Active | IC50 [12]: 400 nM | inhibition [13]: 80% | IC50 [14]: 3400 nM | inhibition [15]: Active | inhibition [16]: Active | inhibition [17]: Active | inhibition [18]: Active | inhibition [19]: 76% | inhibition [20]: Active | inhibition [21]: 88% | inhibition [22]: 70%
